Measurements published in publication PMC5115981 (Cancer chemotherapy and pharmacology, 2016).
Values joined by “and” are separate entries in the source; they are usually repeats but may differ in a detail not shown here. Equal values may be shown once.

Test: Single dose pharmacokinetics in mice
Assay type: in vivo, mouse
Procedure, shortened: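 Fasted female heterozygous Foxn1nu/Foxn1+ mice, 3 per time point (5–1440 min), received a single dose by one of three routes: 4.0 mg/kg in 10% Solutol HS IV via tail vein; the same formulation by oral gavage; or 30 mg/kg PO in 1% CMC suspension. Vehicle controls were taken at 5 and 1440 min. Sampling: cardiac-puncture EDTA plasma, tissues including brain, and metabolic-cage urine. Analysis by LC-MS/MS with a deuterated internal standard. Group means underwent non-compartmental analysis; […].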

[1] = female, heterozygous Foxn1nu/Foxn1+, mouse, muscle, iv, 4 mg/kg
[2] = female, heterozygous Foxn1nu/Foxn1+, mouse, muscle, po, 30 mg/kg
[3] = female, heterozygous Foxn1nu/Foxn1+, mouse, plasma, iv, 4 mg/kg
[4] = female, heterozygous Foxn1nu/Foxn1+, mouse, plasma, po, 4 mg/kg
[5] = female, heterozygous Foxn1nu/Foxn1+, mouse, plasma, po, 30 mg/kg
[6] = female, heterozygous Foxn1nu/Foxn1+, mouse, red blood cells (RBC), iv, 4 mg/kg
[7] = female, heterozygous Foxn1nu/Foxn1+, mouse, red blood cells, po, 4 mg/kg
[8] = female, heterozygous Foxn1nu/Foxn1+, mouse, skeletal muscle, po, 4 mg/kg

SMILES: COc1ccc(C2=Nn3c(nnc3-c3cc(-c4ccc(Cl)cc4)n[nH]3)SC2C)cc1 (stereo not drawn) [UPCDC-10205, 3-(3-(4-chlorophenyl)-1H-pyrazole-5-yl)-6-(4-methoxyphenyl)-7-methyl-7H-[1,2,4]triazolo[3,4-b][1,3,4]thiadiazine]
- Tmax (female, heterozygous Foxn1nu/Foxn1+, mouse, lung, po, 30 mg/kg): 5 min
- Cmax (female, heterozygous Foxn1nu/Foxn1+, mouse, lung, po, 30 mg/kg, mice, PO 30 mg/kg suspension in 1% CMC, lung): 331 ng/mL
- AUC(0-t) [1]: 1630 ng·h/mL
- Tmax [1]: 15 min
- Cmax (female, heterozygous Foxn1nu/Foxn1+, mouse, muscle, iv, 4 mg/kg, mice, IV 4 mg/kg in 10% Solutol HS, muscle): 1900 ng/mL
- Cmax (female, heterozygous Foxn1nu/Foxn1+, mouse, muscle, po, 4 mg/kg, mice, PO 4 mg/kg in 10% Solutol HS, muscle): 51.2 ng/mL
- AUC(0-t) [2]: 140 ng·h/mL
- Tmax [2]: 5 min
- Cmax (female, heterozygous Foxn1nu/Foxn1+, mouse, muscle, po, 30 mg/kg, mice, PO 30 mg/kg suspension in 1% CMC, muscle): 189 ng/mL
- AUC(0-inf) [3]: 1020 ng·h/mL
- AUC(0-t) [3]: 1020 ng·h/mL
- Tmax [3]: 5 min
- half-life [3]: 36 min
- Cmax (female, heterozygous Foxn1nu/Foxn1+, mouse, plasma, iv, 4 mg/kg, mice, IV 4 mg/kg in 10% Solutol HS, plasma): 1710 ng/mL
- Vd (female, heterozygous Foxn1nu/Foxn1+, mouse, plasma, iv, 4 mg/kg, Vd, mice, IV 4 mg/kg, plasma): 3.4 L/kg
- Vd (female, heterozygous Foxn1nu/Foxn1+, mouse, plasma, iv, 4 mg/kg, Vss, mice, IV 4 mg/kg, plasma): 2 L/kg
- clearance (female, heterozygous Foxn1nu/Foxn1+, mouse, plasma, iv, 4 mg/kg, clearance, mice, IV 4 mg/kg, plasma): 65.2 mL/min/kg
- bioavailability (female, heterozygous Foxn1nu/Foxn1+, mouse, plasma, oral, 30 mg/kg): 0.3%
- AUC(0-t) [4]: 52.1 ng·h/mL
- Tmax [4]: 30 min
- half-life [4]: 48 min
- Cmax (female, heterozygous Foxn1nu/Foxn1+, mouse, plasma, po, 4 mg/kg, mice, PO 4 mg/kg in 10% Solutol HS, plasma): 35 ng/mL
- AUC(0-t) [5]: 25.7 ng·h/mL
- Tmax [5]: 60 min
- half-life [5]: 204 min
- Cmax (female, heterozygous Foxn1nu/Foxn1+, mouse, plasma, po, 30 mg/kg, mice, PO 30 mg/kg suspension in 1% CMC, plasma): 6.7 ng/mL
- AUC(0-t) [6]: 556 ng·h/mL
- Tmax [6]: 5 min
- Cmax (female, heterozygous Foxn1nu/Foxn1+, mouse, red blood cells (RBC), iv, 4 mg/kg, mice, IV 4 mg/kg in 10% Solutol HS, RBC): 980 ng/mL
- Cmax (female, heterozygous Foxn1nu/Foxn1+, mouse, red blood cells (RBC), po, 4 mg/kg, mice, PO 4 mg/kg in 10% Solutol HS, RBC): 16 ng/mL
- AUC(0-t) [7]: 23.5 ng·h/mL
- Tmax [7]: 30 min
- AUC(0-t) [8]: 91.4 ng·h/mL
- Tmax [8]: 60 min
- level in pooled urine as % of the total amount administered (mice, IV 4 mg/kg, 0-6 h collection): 0.0011%
- level in pooled urine as % of the total amount administered (mice, IV 4 mg/kg, 6-24 h collection): 0.0010%
- clearance (mice, IV 4 mg/kg, plasma, 4 mg/kg): 65 mL/min/kg
- peak plasma concentration after IV dosing (mice, IV 4 mg/kg, 4 mg/kg): 1.7 µg/mL and 4.0 µM
- plasma level by the 6 h time point (mice, IV 4 mg/kg, LLQ 1 ng/mL): below the lower limit of quantitation
- %F (oral bioavailability, using AUC0-t) (mice, PO 4 mg/kg in 10% Solutol HS vs IV 4 mg/kg, plasma, 4 mg/kg): 5.1%
- level in pooled urine as % of the total dose (mice, PO 4 mg/kg, 0-6 h): 0.0077%
- urine concentration (mice, PO 4 mg/kg, 6-24 h): below the LLQ
- time of Cmax after administration (mice, PO 4 mg/kg, plasma): 0.5 h
- plasma concentrations after the 2 h time point (mice, PO 4 mg/kg, LLQ 1 ng/mL): below the LLQ
- time of Cmax after administration (mice, PO 30 mg/kg in 1% CMC suspension, plasma): 1.0 h
- urine concentration (mice, PO 30 mg/kg in 1% CMC, all urine samples): below the LLQ
- amount excreted in urine (mice, renal excretion): < 0.1 % of dose
- tissue distribution (mice, tissue levels compared with plasma): extensive tissue distribution
